# MrgX1 antagonist: antagonists of human MrgX1 receptor; MRGX1-HEK293 calcium flux, Fluo-4, BAM8-22 antagonism; hits give low values; B-score at 10 µM; hit rate 1.3% among 310,000; AID 588676;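 active means calcium-response B-score plate-corrected more than 3 library SD below zero, starting fluorescence within 5 deviations, no agonist response on first addition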;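 further: peak minus trough fluorescence over baseline after final BAM8-22 challenge near maximal dose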
# Target sequence (Q96LB2 whole entry, looked up): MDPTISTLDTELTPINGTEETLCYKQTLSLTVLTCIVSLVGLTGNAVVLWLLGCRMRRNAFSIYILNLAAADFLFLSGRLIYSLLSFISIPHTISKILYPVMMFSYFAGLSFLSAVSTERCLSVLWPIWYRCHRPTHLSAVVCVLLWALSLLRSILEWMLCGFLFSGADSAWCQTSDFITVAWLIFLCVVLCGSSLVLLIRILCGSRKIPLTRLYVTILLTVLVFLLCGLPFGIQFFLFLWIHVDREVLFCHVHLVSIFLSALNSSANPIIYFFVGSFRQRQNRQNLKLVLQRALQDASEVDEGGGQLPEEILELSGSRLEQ
# MrgX1 PAM: human MrgX1 positive allosteric modulation, primary screen. Q96LB2. MrgX1-HEK293, Fluo-4 calcium flux, FDSS; hits give high values. B-score at 10 µM. hit rate 0.63% among 310,000;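 active means plate-corrected calcium response at least 3 library SD above typical, normal starting fluorescence, not activating the receptor alone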;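 further: compound read alongside a low EC10 to EC30 dose of BAM8-22 agonist; peak minus trough fluorescence over baseline measured at the second addition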
# RGS4 act: potentiators or activators of RGS4; B-score at 10 µM; hit rate 0.92% among 310,000; AID 463111; HEK293 M3R/inducible RGS4, carbachol calcium flux Fluo4; hits give low values;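 active means B-score of the integrated calcium signal more than 4 SD below the library mean, with starting fluorescence not abnormally high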;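 further: negative B-score means reduced calcium response which marks RGS4 activation or potentiation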
#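 Test system: HEK293 cells with stable M3R and inducible RGS4; also added: carbachol at ECmax as muscarinic agonist stimulus; schedule: dye loading 30 min 37 °C, buffer rest 30 min RT; technique: kinetic calcium fluorescence imaging with Fluo4-AM dye, 2 µM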
# RGS4 inh: inhibitors of human RGS4; P49798; B-score at 10 µM; HEK293 M3R/RGS4 inducible, Fluo-4 calcium flux; hits give high values; triggered by carbachol at its EC20; hit rate 0.45% among 310,000;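 active means B-score, a plate-corrected calcium signal, over three deviations above library mean, with baseline fluorescence within five deviations of library mean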;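 further: RGS4 expression induced by doxycycline in cells with stable M3 receptor; B-score is computed from the integrated fluorescence ratio over baseline after carbachol; higher B-score means a larger calcium signal and so more RGS4 inhibition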
# Target sequence (P49798 whole entry, looked up): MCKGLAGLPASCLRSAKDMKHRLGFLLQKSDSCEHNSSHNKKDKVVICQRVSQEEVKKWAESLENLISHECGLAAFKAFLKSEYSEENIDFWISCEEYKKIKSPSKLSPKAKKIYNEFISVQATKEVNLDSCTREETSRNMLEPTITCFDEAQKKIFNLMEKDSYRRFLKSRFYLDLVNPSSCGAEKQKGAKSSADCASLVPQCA
# MrgX1 ag: activates human MrgX1 receptor signaling; Q96LB2; hit rate 0.44% among 310,000; B-score at 10 µM; AID 588627; MrgX1-HEK293 cells, Fluo-4 calcium fluorescence, agonist mode; hits give high values;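 active means calcium response B-score plate-corrected fluorescence ratio at least 3 library SD, with starting fluorescence B-score inside 5 SD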
#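 Material: MrgX1-expressing HEK293 cells; input: 15,000 cells per well; doses: test compound given as first of three sequential additions; schedule: overnight plating before 1 h dye loading; technique: Fluo-4 NW calcium-flux fluorescence, kinetic read; evaluation: baseline-normalised fluorescence change ratio, B-scored; control set: plate-wise positive and negative controls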
# The depositor's hits bear a star; i = inactive; / = no result given; ! = not confirmed by another sample. Shown are actives, neighbours in structure and some others; about 3.5% of the full set was active somewhere.
SMILES,MrgX1 antagonist,MrgX1 PAM,RGS4 act,RGS4 inh,MrgX1 ag
O=C(C[n+]1ccccc1)Nc1ccc(Oc2ccccc2)cc1,i,i,-7.64*,i,i
COc1ccc(OCC(=O)NNC(=O)c2cccs2)cc1,i,i,i,i,i
COc1ccc(CNC(=O)C(C#N)c2nc3ccccc3nc2N2CCCC2)cc1 (stereo not given),-5.07*,i,i,i,i
O=C(NCCc1ccccc1)c1ccc2nc(-c3ccco3)c(-c3ccco3)nc2c1,-7.87*,i,i,i,i
Cc1cccc(C(=O)NNC(=S)NC(=O)c2ccccc2)c1,i,i,i,i,186*
CCN(CC)S(=O)(=O)c1cc(C)c(C)cc1Br,i,i,i,i,i
CCCCN1C(=O)/C(=C/C=C2\N(C)c3ccccc3C2(C)C)SC1=S,-15*,i,i,i,i
Cc1ccc(C(=O)N/N=C\c2sccc2C)cn1,-7.78*,i,i,i,i
CN(C)CCCN(C(=O)c1ccc(S(=O)(=O)N(C)C2CCCCC2)cc1)c1nc2ccc(F)cc2s1,i,i,i,i,i
O=C(NCCc1c[nH]c2ccccc12)c1ccc(F)cc1F,i,i,i,i,i
CC(=O)Nc1ccc(NC(=O)CCC(=O)OCC(=O)c2ccc(F)cc2)cc1,i,i,i,i,i
CCC1CCCCN1CCCNC(=O)Cn1ncc2c(C)n(Cc3ccccc3Cl)c(C)c2c1=O (stereo not given),i,i,i,i,i
COc1ccc(/C=C/C(=O)Nc2ccccc2C)cc1S(=O)(=O)N1CCOCC1,i,7.95*,i,i,i
CCC/C=C(\CCC)C(NS(=O)(=O)c1ccc(C(F)(F)F)cc1)c1ccccc1 (stereo not given),i,i,-8.15*,i,i
CN1C(C(=O)NCc2cccc(C(F)(F)F)c2)CC2Cn3c(nc4cc5ccccc5cc43)C21 (stereo not given),i,i,i,i,i
CCCCc1ccc(N=N/C(C(=O)Nc2ccccc2OC)=C(/C)O)cc1,-9.09*,i,i,i,i
O=[N+]([O-])c1cccc(S(=O)(=O)Nc2ccc(-c3ccc(N4CCOCC4)nn3)cc2)c1,i,7.78*,i,i,i
Cc1ccccc1NC1=NCC(c2ccc([N+](=O)[O-])cc2)S1 (stereo not given),-5.66*,i,i,i,i
CCN(CC)c1nc(SCCOC(=O)Nc2ccccc2)nc(N(CC)CC)n1,i,i,-8.79*,i,i
CC(C)(C)NC(=S)N/N=C\c1ccc(-c2ccc([N+](=O)[O-])cc2)o1,i,i,i,i,28.3*
COc1ccccc1-n1c(-c2ccccc2)c[n+]2c1CCc1ccccc1-2,i,i,-7.94*!,i,i
CCCCN(C)C(=O)C1CCC(CNS(=O)(=O)c2ccc3c(c2)CC(C)N3C(=O)C2CC2)CC1 (stereo not given),i,i,i,i,i
O=C(CCN1CCCCO1)N1CCCC(Nc2cccc(F)c2)C1 (stereo not given),i,i,i,i,i
Cc1cc(=O)oc2cc(OCC(=O)OCC(=O)NC3CC3)ccc12,i,i,i,i,i
O=C(/C=C/c1ccccc1)c1ccc2c(c1)OCCCCO2,i,16.1*,i,i,i
SMILES,MrgX1 antagonist,MrgX1 PAM,RGS4 act,RGS4 inh,MrgX1 ag
Cc1ccc(NC(=O)CO/N=C/c2ccc(N(C)C)cc2)cc1,-4.76*,i,i,i,i
CC(=Nc1ccc(C)cc1)c1sc2ccccc2c1O,i,i,i,i,i
CN=c1scc(-c2cccs2)n1/N=C/c1ccc(O)c(O)c1O,i,14.3*,i,i,i
COc1cc(Cl)cc(CN2CCC(CCC(=O)NC3CC3)CC2)c1OC,i,i,i,i,i
Cc1ccc(S(=O)(=O)N2CCCCC2)cc1NC(=O)C1CCCO1 (stereo not given),i,i,i,i,i
CCN1/C(=C/c2cccc[n+]2C)Sc2ccc(OC)cc21,-6.05*,i,-7.52*,i,i
CCCCC(CC)C(=O)Nc1cc(C(=O)NCCC)ccc1N1CCC2(CC1)CC(c1ccccc1)=NO2 (stereo not given),i,i,i,i,i
COc1cccc(/C=C/C(=O)c2cccc([N+](=O)[O-])c2)c1,i,i,i,i,37.9*
CN1CCN(C2=Cc3ccccc3Sc3cc(F)c(F)cc32)CC1,i,i,i,i,i
CCCCOc1ccc(N(CC(=O)NCCOC)C(=O)CCC(=O)Nc2ccccn2)cc1,i,i,i,i,i
Cc1ccc(S(=O)(=O)Nc2ccccc2-c2ccccc2NS(=O)(=O)c2ccc(C)cc2)cc1,i,i,i,i,i
O=[N+]([O-])c1ccc(Sc2cccc[n+]2[O-])c2nonc12,/,/,-8.39*,i,/
COC(=O)c1cc(S(=O)(=O)N2CCN(c3ccc(C(C)=O)cc3)CC2)c[nH]1,i,i,i,i,i
O=C(CC(=O)c1ccccc1O)c1cccc(F)c1,i,i,i,i,i
O=C(N/N=C/c1ccc2cccc(OCc3ccccc3)c2n1)c1ccc(Cl)cc1,i,i,-9.92*,i,i
CCN(CC)CCCn1c2c(c(SCC(=O)Nc3cc(C)on3)nc1=O)CCC2,i,i,i,i,i
Cc1ccc(S(=O)(=O)Nn2c(O)c(C=C3N=c4ccccc4=N3)sc2=S)cc1,-5.28*,i,i,i,i
CS(=O)(=O)N(CC(=O)NCc1cccnc1)C1CCCCC1,i,i,i,i,i
CC(NC(=O)C(=O)N/N=C/c1ccccc1)c1ccccc1 (stereo not given),i,i,i,i,i
CC(C)CS(=O)(=O)C1=NN2C(=N)/C(=C\c3ccc(OC(=O)c4ccco4)cc3)C(=O)N=C2S1,i,i,i,i,29.1*
CC(=O)c1ccc(-c2ccc(/C=C(/Sc3n[nH]c(C)n3)C(=O)O)o2)cc1,-4.77*,i,i,i,i
O=C(CNC(=O)c1ccc(Cl)c([N+](=O)[O-])c1)OC1CCCCC1=O (stereo not given),i,i,i,i,i
CC(C)(C)C(=O)/C(=C\c1ccc([N+](=O)[O-])cc1)n1cncn1,i,i,i,14.3*,34.5*
Cc1ccc(NC(=O)C2C3/C=C\CCCCC32)cc1 (stereo not given),i,i,i,i,i
COc1cccc(C(=O)Nc2cccc3cccnc23)c1OC,i,i,i,i,i

# High-throughput results from PubChem BioAssay.
